In ChEMBL document CHEMBL2375275, “Design and synthesis of novel chromenone derivatives as interleukin-5 inhibitors” (Bioorg Med Chem, 2013):

Biological target: T1, Interleukin-5 (Mus musculus) (UniProt P04401)
T1 sequence (whole entry): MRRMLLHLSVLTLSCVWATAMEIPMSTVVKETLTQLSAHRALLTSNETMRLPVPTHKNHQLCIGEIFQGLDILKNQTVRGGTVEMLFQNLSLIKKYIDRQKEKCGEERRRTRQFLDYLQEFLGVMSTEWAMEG
Assay: Inhibition interleukin-5 in mouse Y16 cells at 30 uM after 48 hrs by WST-1 assay
Assay type: cell-based
Method in brief: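 IL-5-dependent pro-B Y16 cells stimulated with 3 U/mL mIL-5 and incubated 48 h with or without sample; cell metabolism read by WST-1 as proliferation index.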

Row | inhibition | SMILES
1 | 94% | O=C(CCc1coc2cccc(OCC3CCCCC3)c2c1=O)c1ccc(Cl)cc1
2 | 91% | COc1ccc(C(=O)CCc2coc3cccc(OCC4CCCCC4)c3c2=O)cc1
3 | 68% | O=C(CCc1coc2cccc(OCC3CCCCC3)c2c1=O)c1ccc(Cl)c(Cl)c1
4 | 55% | O=c1c(CCC(O)c2ccc(C(F)(F)F)cc2)coc2cccc(OCC3CCCCC3)c12 (centres undefined)
5 | 94% | COc1ccc(C(O)CCc2coc3cccc(OCC4CCCCC4)c3c2=O)cc1 (centres undefined)
6 | 94% | O=c1c(CCC(O)c2ccc(O)cc2)coc2cccc(OCC3CCCCC3)c12 (centres undefined)
7 | 94% | O=c1c(CCC(O)c2ccc(F)cc2)coc2cccc(OCC3CCCCC3)c12 (centres undefined)
8 | 93% | N#Cc1ccc(C(=O)CCc2coc3cccc(OCC4CCCCC4)c3c2=O)cc1
9 | 80% | O=C(CCc1coc2cccc(OCC3CCCCC3)c2c1=O)c1ccc(O)cc1
10 | 70% | Cc1ccc(C(=O)CCc2coc3cccc(OCC4CCCCC4)c3c2=O)cc1
11 | 13.5% | Cc1ccc(C(O)CCc2coc3cccc(OCC4CCCCC4)c3c2=O)cc1 (centres undefined)
12 | 12.3% | O=C(CCc1coc2cccc(OCC3CCCCC3)c2c1=O)c1ccccc1
13 | 94% | N#Cc1ccc(C(O)CCc2coc3cccc(OCC4CCCCC4)c3c2=O)cc1 (centres undefined)
14 | 94% | O=c1c(CCC(O)c2ccc(Cl)cc2)coc2cccc(OCC3CCCCC3)c12 (centres undefined)
15 | 94% | O=c1c(CCC(O)c2ccc(Cl)c(Cl)c2)coc2cccc(OCC3CCCCC3)c12 (centres undefined)
16 | 10% | O=C(CCc1coc2cccc(OCC3CCCCC3)c2c1=O)c1ccc2ccccc2c1
17 | 6.7% | CC(C)(C)c1ccc(C(=O)CCc2coc3cccc(OCC4CCCCC4)c3c2=O)cc1
18 | 40% | O=C(CCC1COc2cccc(OCC3CCCCC3)c2C1=O)c1ccc(Cl)c(Cl)c1 (centres undefined)
19 | 94% | O=c1c(CCC(O)c2ccccc2)coc2cccc(OCC3CCCCC3)c12 (centres undefined)
20 | 93% | O=C(CCc1coc2cccc(OCC3CCCCC3)c2c1=O)c1ccc(F)cc1
21 | 6.6% | CC(C)(C)c1ccc(C(O)CCc2coc3cccc(OCC4CCCCC4)c3c2=O)cc1 (centres undefined)
22 | 5.3% | O=C(CCc1coc2cccc(OCC3CCCCC3)c2c1=O)c1ccc(C(F)(F)F)cc1
23 | 86% | O=c1c(CCC(O)c2ccc3ccccc3c2)coc2cccc(OCC3CCCCC3)c12 (centres undefined)
24 | 34% | COc1ccc(C(=O)CCC2COc3cccc(OCC4CCCCC4)c3C2=O)cc1 (centres undefined)
